Measurements reported in ChEMBL document CHEMBL4330056, “Synthesis and Cytotoxic and Antiviral Profiling of Pyrrolo- and Furo-Fused 7-Deazapurine Ribonucleosides” (J Med Chem, 2018).
Active and inactive are the calls of the source. No cut-off for these calls is given here.

Columns and labels:
[1] = Stability in human plasma assessed as compound remaining at 3.3 umol/L after 30 mins by RF-MS analysis relative to control; assay type: ADME, cell-free; settings: read-out: Stability
[2] = test system: CCRF-CEM; test: Induction of cell cycle arrest in human CCRF-CEM cells assessed as accumulation at S phase at 5 times IC50 concentration after 24 hrs by propidium iodide-staining based flow cytometry (reference value: 41.08%); assay type: functional
[3] = test system: U2OS; test: Antiproliferative activity against human U2OS cells after 3 days by MTS assay; assay type: functional, cell-based; settings: 72 h
[4] = test system: Human orthopneumovirus; test: Antiviral activity against Human respiratory syncytial virus A2 infected in Hep2 cells assessed as reduction in virus-induced cytopathic effect incubated for 4 days by CellTiter-Glo viability reagent based assay; assay type: functional, organism-based
[5] = Chemical stability of the compound assessed as compound remaining after 120 mins relative to control; assay type: physicochemical; settings: read-out: Stability
[6] = Antiproliferative activity against human K562-TAX cells after 3 days by MTS assay; assay type: functional, cell-based; settings: 72 h
[7] = Stability in human plasma assessed as compound remaining at 3.3 umol/L after 15 mins by RF-MS analysis relative to control; assay type: ADME, cell-free; settings: read-out: Stability
[8] = test system: HL-60; test: Antiproliferative activity against human HL60 cells after 72 hrs by XTT assay; assay type: functional, cell-based; settings: HL-60, 72 h
[9] = test system: Coxsackievirus B3; test: Antiviral activity against Human coxsackie B3 Nancy infected in human HeLa cells assessed as inhibited virus-induced cytopathic effect incubated for 2 days by XTT assay; assay type: functional, organism-based
[10] = test system: HCT-116; test: Antiproliferative activity against p53 gene knocked out human HCT116 cells after 3 days by MTS assay; assay type: functional, cell-based; settings: HCT-116, 72 h
[11] = test system: CCRF-CEM; test: Induction of cell cycle arrest in human CCRF-CEM cells assessed as accumulation at G0/G1 phase at IC50 concentration after 24 hrs by propidium iodide-staining based flow cytometry (reference value: 39.70%); assay type: functional
[12] = Mitochondrial toxicity in human OCI-AML2 cells assessed as reduction in oxidative phosphorylation-based viability after 72 hrs by CellTiterGlo assay; assay type: cell-based
How it was run: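 OCI-AML2 leukemia cells, which rely on mitochondrial OXPHOS, treated for 3 days in a survival assay; IC50 reported.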

[13] = Stability in human plasma assessed as compound remaining at 3.3 umol/L after 60 mins by RF-MS analysis relative to control; assay type: ADME, cell-free; settings: read-out: Stability
[14] = test system: CCRF-CEM; test: Inhibition of mitosis in human CCRF-CEM cells assessed Ser10 H3 phosphorylation positive cells at IC50 concentration after 24 hrs by flow cytometry relative to total cell population (reference value: 1.36%); assay type: functional; design: scale not given: the % may be the effect or the level left
[15] = test system: CCRF-CEM; test: Induction of cell cycle arrest in human CCRF-CEM cells assessed as accumulation at subG1 phase at IC50 concentration after 24 hrs by propidium iodide-staining based flow cytometry (reference value: 3.45%); assay type: functional
[16] = test system: CCRF-CEM; test: Induction of cell cycle arrest in human CCRF-CEM cells assessed as accumulation at G2/M phase at IC50 concentration after 24 hrs by propidium iodide-staining based flow cytometry (reference value: 19.22%); assay type: functional
[17] = Protein binding in human plasma; assay type: ADME, cell-free; settings: read-out: PPB (converted)
[18] = test system: CCRF-CEM; test: Inhibition of RNA synthesis in human CCRF-CEM cells assessed as RNA synthesis level at 5 times IC50 concentration after 24 hrs by BrU incorporation assay (reference value: 49.89%); assay type: functional; design: scale not given: the % may be the effect or the level left
[19] = Stability in human plasma assessed as compound remaining at 3.3 umol/L after 120 mins by RF-MS analysis relative to control; assay type: ADME, cell-free; settings: read-out: Stability
[20] = Chemical stability of the compound assessed as compound remaining after 30 mins relative to control; assay type: physicochemical; settings: read-out: Stability
[21] = test system: CCRF-CEM; test: Inhibition of mitosis in human CCRF-CEM cells assessed Ser10 H3 phosphorylation positive cells at 5 times IC50 concentration after 24 hrs by flow cytometry relative to total cell population (reference value: 1.36%); assay type: functional; design: scale not given: the % may be the effect or the level left
[22] = test system: Hepatitis C virus; test: Antiviral activity against Hepatitis C virus genotype 1b infected in human Huh-luc replicon cells after 3 days by luciferase assay; assay type: functional, organism-based, Hepacivirus hominis; settings: subtype 1b, 72 h
[23] = test system: HCT-116; test: Antiproliferative activity against human HCT116 cells after 3 days by MTS assay; assay type: functional, cell-based; settings: HCT-116, 72 h
[24] = test system: CCRF-CEM; test: Induction of cell cycle arrest in human CCRF-CEM cells assessed as accumulation at G2/M phase at 5 times IC50 concentration after 24 hrs by propidium iodide-staining based flow cytometry (reference value: 19.22%); assay type: functional
[25] = Cytotoxicity against human Hep2 cells assessed as reduction in cell viability after 3 days by CellTiter-Glo assay; assay type: cell-based; settings: HEp-2 cells
[26] = test system: CCRF-CEM; test: Inhibition of DNA synthesis in human CCRF-CEM cells assessed as DNA synthesis level at 5 times IC50 concentration after 24 hrs by BrdU incorporation assay (reference value: 43.39%); assay type: functional; design: scale not given: the % may be the effect or the level left
[27] = test system: Hepatitis C virus; test: Antiviral activity against Hepatitis C virus genotype 2a infected in human Huh-luc replicon cells after 3 days by luciferase assay; assay type: functional, organism-based, Hepacivirus hominis; settings: subtype 2a, 72 h
[28] = Chemical stability of the compound assessed as compound remaining after 60 mins relative to control; assay type: physicochemical; settings: read-out: Stability
[29] = Antiproliferative activity against human CEM-DNR-bulk cells after 3 days by MTS assay; settings: 72 h
[30] = test system: K562; test: Antiproliferative activity against human K562 cells after 3 days by MTS assay; assay type: functional, cell-based; settings: K562, 72 h
[31] = test system: HeLa S3; test: Antiproliferative activity against human HeLaS3 cells after 72 hrs by XTT assay; assay type: functional, cell-based; settings: HeLa S3, 72 h
[32] = Effective permeability of the compound at 20 umol/L by PAMPA; assay type: ADME; settings: 20 µM
[33] = test system: CCRF-CEM; test: Induction of cell cycle arrest in human CCRF-CEM cells assessed as accumulation at S phase at IC50 concentration after 24 hrs by propidium iodide-staining based flow cytometry (reference value: 41.08%); assay type: functional
[34] = Metabolic stability in human liver microsomes assessed as compound remaining at 5 umol/L after 30 mins relative to control; assay type: ADME, Microsome; settings: read-out: Stability
How it was run: (§1)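 Human microsomal fraction; percent compound remaining over time.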

[35] = test system: Human alphaherpesvirus 1; test: Antiviral activity against human herpesvirus 1 HF infected in African green monkey Vero cells assessed as inhibited virus-induced cytopathic effect incubated for 3 days by XTT assay; assay type: functional, organism-based
[36] = test system: CCRF-CEM; test: Induction of cell cycle arrest in human CCRF-CEM cells assessed as accumulation at G0/G1 phase at 5 times IC50 concentration after 24 hrs by propidium iodide-staining based flow cytometry (reference value: 39.70%); assay type: functional
[37] = test system: Influenza A virus; test: Antiviral activity against Influenza A virus (A/Mexico/4108/2009(H1N1)) infected in MDCK cells assessed as inhibited virus-induced cytopathic effect incubated for 2 days by XTT assay; assay type: functional, organism-based
[38] = test system: MRC5; test: Antiproliferative activity against human MRC5 cells after 3 days by MTS assay; settings: MRC5, 72 h
[39] = Metabolic stability in human liver microsomes assessed as compound remaining at 5 umol/L after 15 mins relative to control; assay type: ADME, Microsome; settings: read-out: Stability; how it was run: as §1
[40] = test system: CCRF-CEM; test: Antiproliferative activity against human CCRF-CEM cells after 3 days by MTS assay; assay type: functional, cell-based; settings: 72 h
[41] = test system: HepG2; test: Antiproliferative activity against human HepG2 cells after 72 hrs by XTT assay; assay type: functional, cell-based; settings: HepG2, 72 h
[42] = test system: CCRF-CEM; test: Inhibition of RNA synthesis in human CCRF-CEM cells assessed as RNA synthesis level at IC50 concentration after 24 hrs by BrU incorporation assay (reference value: 49.89%); assay type: functional; design: scale not given: the % may be the effect or the level left
[43] = target: T1, Adenosine kinase (Homo sapiens, UniProt P55263); test: Substrate activity at recombinant human ADK assessed as compound phosphorylation at 50 uM after 20 mins in presence of [3H]-adenosine by UPLC; assay type: ADME
[44] = test system: CCRF-CEM; test: Inhibition of DNA synthesis in human CCRF-CEM cells assessed as DNA synthesis level at IC50 concentration after 24 hrs by BrdU incorporation assay (reference value: 43.39%); assay type: functional; design: scale not given: the % may be the effect or the level left
[45] = test system: BJ; test: Antiproliferative activity against human BJ cells after 3 days by MTS assay; settings: 72 h
[46] = Chemical stability of the compound assessed as compound remaining after 15 mins relative to control; assay type: physicochemical; settings: read-out: Stability
[47] = test system: dengue virus type 2; test: Antiviral activity against Dengue virus 2 Thailand/16681/84 infected in African green monkey Vero cells assessed as inhibition of virus replication incubated for 3 days by fluorescence microscopy; assay type: functional, organism-based
[48] = test system: A549; test: Antiproliferative activity against human A549 cells after 3 days by MTS assay; assay type: functional, cell-based; settings: A549, 72 h
[49] = test system: CCRF-CEM; test: Induction of cell cycle arrest in human CCRF-CEM cells assessed as accumulation at subG1 phase at 5 times IC50 concentration after 24 hrs by propidium iodide-staining based flow cytometry (reference value: 3.45%); assay type: functional
[50] = Metabolic stability in human liver microsomes assessed as compound remaining at 5 umol/L after 60 mins relative to control; assay type: ADME, Microsome; settings: read-out: Stability; how it was run: as §1
[51] = target: T1, Adenosine kinase; test: Inhibition of recombinant human ADK using [3H]-adenosine as substrate after 20 mins by TLC scanner-based analysis relative to control
How it was run: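 ADK inhibition: 50 μM adenosine substrate with 10 μM test compound and 97 ng enzyme, 20 min at 37 °C.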

T1 sequence (P55263 whole entry): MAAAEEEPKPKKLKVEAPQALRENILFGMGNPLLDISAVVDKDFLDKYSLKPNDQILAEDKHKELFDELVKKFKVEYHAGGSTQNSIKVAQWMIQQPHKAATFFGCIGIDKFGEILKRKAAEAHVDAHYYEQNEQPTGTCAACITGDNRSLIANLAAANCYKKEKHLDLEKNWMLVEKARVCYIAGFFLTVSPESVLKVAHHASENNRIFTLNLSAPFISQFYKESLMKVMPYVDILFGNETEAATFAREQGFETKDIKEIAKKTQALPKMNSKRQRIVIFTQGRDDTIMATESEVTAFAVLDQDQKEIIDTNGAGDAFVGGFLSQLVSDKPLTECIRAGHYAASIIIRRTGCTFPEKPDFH

CSc1ncnc2c1c1c(ccn1C)n2[C@@H]1O[C@H](CO)[C@@H](O)[C@H]1O
remaining at 0.5 h, 3.3 µM [1]: 99%
Activity [2]: 42.94%
IC50 [3]: 1410 nM
Activity [4]: inactive
remaining at 2 h [5]: 97%
IC50 [6]: 50000 nM
remaining at 0.25 h, 3.3 µM [7]: 100%
IC50 [8]: 580 nM
Activity [9]: inactive
IC50 [10]: 380 nM
Activity [11]: 26.28%
IC50 at 72 h [12]: 160 nM
remaining at 1 h, 3.3 µM [13]: 98%
Activity [14]: 0.33%
Activity [15]: 5.61%
Activity [16]: 17.36%
fraction unbound [17]: 0.11
Activity [18]: 3.56%
remaining at 2 h, 3.3 µM [19]: 98%
remaining at 0.5 h [20]: 99%
Activity [21]: 1.49%
EC50 [22]: 40 nM
IC50 [23]: 300 nM
Activity [24]: 16.52%
CC50 at 72 h [25]: > 44400 nM
Activity [26]: 7.8%
EC50 [27]: 130 nM
remaining at 1 h [28]: 98%
IC50 [29]: > 50000 nM
IC50 [30]: 390 nM
IC50 [31]: 1360 nM
log(permeability) [32]: -5.69
Activity [33]: 56.36%
remaining at 0.5 h, 5 µM [34]: 99%
Activity [35]: inactive
Activity [36]: 40.55%
Activity [37]: inactive
IC50 [38]: > 50000 nM
remaining at 0.25 h, 5 µM [39]: 99%
IC50 [40]: 340 nM
IC50 [41]: 1530 nM
Activity [42]: 21.43%
Activity [43]: 33%
Activity [44]: 30.41%
IC50 [45]: 5160 nM
remaining at 0.25 h [46]: 100%
Activity [47]: inactive
IC50 [48]: > 50000 nM
Activity [49]: 12.67%
remaining at 1 h, 5 µM [50]: 97%
IC50 [51]: > 10000 nM
